Molecules are shown by their SMILES. About 460 (18%) of roughly 2,500 compounds were called active.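 Rule for the calls: active = mean activation above a cutoff of low control average plus 3 SD from the earlier screen (cut at about 12% in these data); inactive = the rest.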 These entries were drawn from the full list.

This passage reports fluorescence artifact activation results from PubChem BioAssay AID504382 (The Scripps Research Institute Molecular Screening Center, 2011).

The assay is described as follows: compound fluorescence interference without thin filaments, confirmation, artefact control for cardiac RTF calcium sensitizer project, biochemical (AID 504382). Particulars: IANBD fluorescence interference counterscreen, buffer, EC20 Ca2+; at 7.2 µM; hits give high values; scaled: EC20 calcium 0, EC100 calcium 100. Summed up: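 Doses – one dose of 7.2 µM, 0.7% DMSO · Buffer or medium – MOPS/KCl/MgCl2/EGTA/NTA/DTT buffer, pH 7.2 · Probe or stimulus – Ca2+ fixed at EC20, 0.472 mM · Measured by – fluorescence intensity, excitation 480 nm, emission 540 nm · Read-out – fluorescence interference versus control range · Timing – 15 min compound exposure at 25 °C · Replication – triplicate wells per compound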
On to `COc1ccc(C2CC(c3ccncc3)=NN2c2ccc(S(N)(=O)=O)cc2)cc1` (stereo not given), for which the fluorescence artifact activation is 1.86% (inactive). Take `CCOC(=O)/C(=N\Nc1ccc(C(C)=O)cc1)c1csc(Nc2ccccc2)n1`: the fluorescence artifact activation is -0.08% (inactive).

Consider `Oc1[nH]c2ccccc2c1N=Nc1ccc(F)cc1`, for which the fluorescence artifact activation is 34.1% (active). Turning to `COc1ccccc1N1CCN(C(=O)CCC(=O)O)CC1`, the fluorescence artifact activation is 0.1% (inactive). On to `CCOc1ccc(-c2nc3scc(-c4cccs4)c3c(=O)[nH]2)cc1`, for which the fluorescence artifact activation is 15.2% (active). Regarding `O=C(NCCNC(=O)c1cccs1)c1ccco1`, the fluorescence artifact activation is 10.5% (inactive). The value for `Cc1cc(=O)oc2cc(OCC(=O)OCC(=O)NC(C)C)ccc12` was -0.02% (inactive); that for `CCOCCn1c(CN2CCN(CC)CC2)nc2c1c(=O)n(C)c(=O)n2C` was 21.1% (active); that for `CCNC(=O)NNC(=O)C1CC(c2cccs2)=NO1` (stereo not given) was 0% (inactive). The result for `CC1CC(C)(C)NC(=S)N1CCCC(=O)Nc1ccccc1F` (stereo not given) reads 0.07% (inactive); that for `COC(=O)CCC(=O)OC1(C)C(=O)C2=CN(Cc3ccc(OC)cc3)C(c3ccc(OC)cc3)=CC2=C(Br)C1=O` (stereo not given), -0.01% (inactive); that for `COc1cccc2c1C(=O)c1c(O)c3c(c(O)c1C2=O)C[C@@](O)(C(=O)CO)C[C@@H]3OC1CC(N)C(O)C(C)O1` (stereo not given in full), 0.06% (inactive).

For `CCN(C(=O)CSc1nnc(COc2ccccc2F)n1N)c1c(N)n(Cc2ccccc2)c(=O)[nH]c1=O`, the fluorescence artifact activation was 382% (active).

Consider `COc1cc(/C=C(\C#N)c2nc3ccccc3o2)ccc1O`, for which the fluorescence artifact activation is 0.62% (inactive). In the case of `Cc1ccc(C(=O)NNC(=O)CSc2nnc(-c3ccncc3)n2-c2ccc(C)cc2)cc1`, the fluorescence artifact activation was 0.09% (inactive).

For `COC(=O)c1ccc(S(=O)(=O)N2CCC(O)CC2)n1C`, the fluorescence artifact activation is 4.73% (inactive). On to `O=C(Cn1c(=O)c(=O)n(Cc2ccccc2)c2ccc(Cl)cc21)Nc1ccc(F)cc1F`, for which the fluorescence artifact activation is 0.95% (inactive). As for `Cc1cc(Cn2nc(C(=O)NCC3CC3)cc2-c2ccccc2)on1`, the fluorescence artifact activation is 0.04% (inactive). The value for `O=C(N/N=C/c1ccc2c(c1)OCO2)/C(=C/c1ccc2c(c1)OCO2)NC(=O)c1ccccc1` was 0.46% (inactive); that for `CCN1CCN(Cc2c(O)ccc3c2O/C(=C\C=C\c2ccccc2)C3=O)CC1` was 20.6% (active); that for `Clc1ccc(-n2cc(-c3ccc(Br)cc3)[n+]3c2CCCCC3)cc1` was -0.05% (inactive). The value for `CCOC(=O)CCC(=O)NCc1ccc2c(c1)cc(C)n2C` was 0.01% (inactive); that for `CCN1C(=O)/C(=C/c2ccc(N3CCCC3)cc2)NC1=S` was 0.26% (inactive); that for `Cc1cccc(C)c1-n1c(C)nn(-c2ncc(C(F)(F)F)cc2Cl)c1=O` was 0.09% (inactive). The value for `COCCn1c(SCC(=O)Nc2ccc(NC(=O)c3ccco3)c(OC)c2)nc2ccccc2c1=O` was 1.13% (inactive); that for `CCC1C/C(=C\c2cc(OC)c(OC)cc2OC)C(=O)/C(=C/c2cc(OC)c(OC)cc2OC)C1` (stereo not given) was 5.41% (inactive).

Regarding `COC(=O)c1cc2c(C)c(C)c3ccccn3c-2c1C(=O)OC`, the fluorescence artifact activation was 0.46% (inactive). As for `N#CC1=C(N)SC(N)=C(C#N)C1c1cccc(O)c1`, the fluorescence artifact activation was 0.07% (inactive). `COc1ccc(C(Nc2ccc(S(=O)(=O)NCC3CCCO3)cc2)C(=O)NC(C)(C)C)cc1OC` (stereo not given): the fluorescence artifact activation is 0.01% (inactive). The value for `COCCCn1c(=O)/c(=C\c2ccccc2OC(C)C)s/c1=C(/C#N)C(=O)Nc1ccc(C(=O)O)cc1` was 0.05% (inactive). On to `Cc1ccc(SCC(=O)OCC(=O)NCc2cccs2)cc1`, for which the fluorescence artifact activation was 2.52% (inactive).

Consider `CCOC(=O)COc1c(Cl)cc(C2NC(=S)NC(c3ccccc3)=C2C(C)=O)cc1OC` (stereo not given), for which the fluorescence artifact activation was 6.87% (inactive). Turning to `CN(C)c1ccc(/C=C/C(=O)c2cccc(Br)c2)cc1`, the fluorescence artifact activation is 0.06% (inactive). For the molecule `COc1ccc(-c2nnc(SCC(=O)c3ccc[nH]3)n2-c2ccccc2)cc1`, the fluorescence artifact activation was 0.12% (inactive). The result for `COc1ccc(CNS(=O)(=O)c2cc(-c3cc(C)no3)ccc2OC)cc1OC` reads 2.41% (inactive); that for `O=C(CSc1nnc(COc2ccccc2)o1)N1CCN(c2ccccc2)CC1`, 12% (active). In the case of `C=CCn1c(O)c(CN2CCN(Cc3ccccc3)CC2)c(C)c(C#N)c1=O`, the fluorescence artifact activation was 0.03% (inactive). As for `O=S(=O)(O)c1nc2ccccc2n1Cc1ccccc1`, the fluorescence artifact activation is 16.5% (active). The result for `CCOC(=O)CN1C(=O)S/C(=C/C=C/c2ccc(N(C)C)cc2)C1=O` reads -0.03% (inactive). Consider `CN(N=Nc1nc[nH]c1C(=O)NN)C1CCCCC1`, for which the fluorescence artifact activation is 0.38% (inactive). The value for `CCN1CCN(C2=CC3=CC(=C(C#N)C#N)CCC3CC2)CC1` (stereo not given) was 0.47% (inactive). As to `CN1C(=O)c2cccc3c(N(C)C)ccc(c23)C1=O`, the fluorescence artifact activation was 70.1% (active). Take `Cc1ccc[n+](-c2nc([O-])sc2C=O)c1`: the fluorescence artifact activation is 9.59% (inactive). The value for `COc1ccc(OCCNC(=O)c2ccc(C)cc2)cc1` was 6.32% (inactive); that for `Cc1cccn2c(=O)c(/C=C3\SC(=S)NC3=O)c(NCCCN3CCOCC3)nc12` was 21.4% (active); that for `CSc1ccc(C2C(C(=O)c3ccco3)=C(O)C(=O)N2c2nnc(SC)s2)cc1` (stereo not given) was 7.57% (inactive). The result for `CN1CCC/C1=C1/C(=O)N(c2ccccc2)N=C1NC(=O)Nc1cccc(Cl)c1` reads 0.05% (inactive); that for `CCOc1ccccc1C(=O)NN1C(=O)CCC1=O`, 3.75% (inactive). Take `CC[n+]1c(/C=C/C=C/N(C(C)=O)c2ccccc2)sc2ccccc21`: the fluorescence artifact activation was 49.8% (active). Regarding `Cn1cccc1/C=C1\SC(=S)N(NC(=O)c2ccccc2)C1=O`, the fluorescence artifact activation was 18.2% (active).

Take `CC1(C)CC(N2CCCC2)=CC(=[N+]2CCCCC2)C1`: the fluorescence artifact activation was 2.5% (inactive). The value for `COC(=O)c1ccc(-c2ccc(F)cc2)nc1C` was -0.07% (inactive); that for `COc1ccccc1Nc1ncc(C(=O)N2CCC(C(N)=O)CC2)c2ccccc12` was -0.02% (inactive); that for `Clc1ccc(-c2cn3nc4c(nc3n2)CCCC4)cc1` was 0.71% (inactive). The value for `O=C(NCc1ccc(Cl)cc1)C1CCN(c2cnccn2)CC1` was 16% (active). On to `C=CCN1C=CC(=C/C=C(/C#N)C(=O)OCC)C=C1`, for which the fluorescence artifact activation was -0.04% (inactive). The result for `O=c1[nH]ncc2c3ccccc3n(Cc3cccc(Cl)c3)c12` reads -0.06% (inactive); that for `Cc1cccc(OCc2nn[nH]n2)c1C`, 1.02% (inactive); that for `COc1ccc(N2CC(C(=O)Nc3nc(-c4ccccc4)c(C(C)=O)s3)CC2=O)c(OC)c1` (stereo not given), 0.16% (inactive). As to `CC1CCN(S(=O)(=O)c2ccc(N=NC3=C(O)CC(C)(C)CC3=O)cc2)CC1`, the fluorescence artifact activation was 1.03% (inactive).
